According to PMC5270551 (Biochemistry, 2015):
Changes are numbered by the printed parent chain. In names and notes the source's numbering stands. Where two headings read alike, the source gives them in different places. Where a SMILES comes first, the peptide text is derived from it. Bridges are numbered along the chain shown (N, C = ends).

How the values were obtained:
[1] = system: Klebsiella pneumoniae 13883; test: Morphology imaging of Gram-negative bacteria; assay type: cell-based; conditions: 20 μM peptide, 1 × 10^8 CFU/mL, mid-log, 1 h 37 °C
Procedure, shortened: (§1)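 Mid-log bacteria at 1 × 10^8 CFU/mL were exposed to test peptide (20 μM; 40 μM for P. aeruginosa) for 1 h at 37 °C in 10 mM sodium phosphate buffer, pH 7.4, with 1% v/v TSB, then imaged by microscopy for morphology.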

E. coli K-12 = test: Morphology imaging of Gram-negative bacteria; assay type: cell-based, Escherichia coli; conditions: 20 μM peptide, 1 × 10^8 CFU/mL, mid-log, 1 h 37 °C
Procedure, shortened: as §1

E. coli CFT073 = test: Morphology imaging of Gram-negative bacteria; assay type: cell-based, Escherichia coli; conditions: 20 μM HD5ox, 1 × 10^8 CFU/mL, mid-log, 1 h 37 °C; R-HD5ox Figure S19
Procedure, shortened: as §1

[2] = cited from earlier work
E. coli cyto-GFP = assay type: cell-based, Escherichia coli
Procedure, shortened: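 An E. coli strain carrying cytoplasmic GFP, in mid-log or stationary phase, was exposed to test peptide across 0–80 μM. Cell length and mean GFP fluorescence intensity (arbitrary units) were taken from fluorescence images, and untreated and treated means were compared by Student's t-test.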

E. coli ATCC 25922 [3] = test: Morphology imaging by phase-contrast microscopy and SEM; assay type: cell-based, Escherichia coli; conditions: for cells elongated (length 5 μm or greater) / cells exhibiting blebs: 1 × 10^8 CFU/mL, mid-log, 1 h 37 °C
E. coli ATCC 25922 [4] = assay type: cell-based, Escherichia coli; conditions: for log-reduction in CFU/mL: 4 μM peptide
[5] = system: Pseudomonas aeruginosa PAO1; assay type: cell-based
[6] = system: Acinetobacter baumannii 17978; assay type: cell-based

CC[C@H](C)[C@@H]1NC(=O)[C@H](CCC(=O)O)NC(=O)[C@@H]2CSSC[C@@H]3NC(=O)[C@H](Cc4ccc(O)cc4)NC(=O)[C@@H](NC(=O)[C@@H](NC(=O)[C@H](C)N)[C@@H](C)O)CSSC[C@@H](C(=O)N[C@@H](CCCNC(=N)N)C(=O)O)NC(=O)[C@H](CSSC[C@H](NC(=O)[C@H](CCCNC(=N)N)NC(=O)CNC(=O)[C@H]([C@@H](C)O)NC(=O)[C@H](CCCNC(=N)N)NC3=O)C(=O)N[C@@H](C)C(=O)N[C@@H]([C@@H](C)O)C(=O)N[C@@H](CCCNC(=N)N)C(=O)N[C@@H](CCC(=O)O)C(=O)N[C@@H](CO)C(=O)N[C@@H](CC(C)C)C(=O)N[C@@H](CO)C(=O)NCC(=O)N[C@@H](C(C)C)C(=O)N2)NC(=O)[C@H](CC(C)C)NC(=O)[C@H](CCCNC(=N)N)NC(=O)[C@H](Cc2ccc(O)cc2)NC(=O)[C@H](CC(C)C)NC(=O)[C@H](CCCNC(=N)N)NC(=O)CNC(=O)[C@H](CO)NC1=O [HD5ox] (H-ATCYCRTGRCATRESLSGVCEISGRLYRLCCR-OH; disulfide 3-31, 5-20, 10-30 (inferred); N-terminus and C-terminus assumed)
bacterial morphology [1]: bleb formation, elongation, and clumping
bacterial morphology (E. coli K-12): bleb formation, elongation, and clumping
bacterial morphology (E. coli CFT073): bleb formation, elongation, and clumping
oligomeric form at neutral pH [2]: tetramers
mean cell length after treatment (E. coli cyto-GFP; mid-log phase, increasing HD5ox (0–80 μM), from 2.8 ± 0.8 μm without peptide): 3.4 ± 1.0 μm
mean GFP fluorescence intensity after treatment (E. coli cyto-GFP; mid-log phase, increasing HD5ox (0–80 μM), from 155 ± 48 units without peptide): 93 ± 47 units
mean cell length after treatment (E. coli cyto-GFP; stationary phase, from 3.0 ± 0.8 μm without peptide): 2.9 ± 0.7 μm
mean GFP fluorescence intensity after treatment (E. coli cyto-GFP; stationary phase, from 112 ± 38 units without peptide): 139 ± 53 units
cells elongated (length 5 μm or greater) (E. coli ATCC 25922 [3]; 20 μM peptide, n = 212 cells): 2%
cells exhibiting blebs (E. coli ATCC 25922 [3]; 20 μM peptide, n = 212 cells): ~ 17%
bacterial morphology with NaCl (E. coli ATCC 25922 [3]; 40 μM peptide co-treated with 200 mM NaCl): smooth morphology similar to that of the untreated control
bacterial morphology (phase-contrast) (E. coli ATCC 25922 [3]; 2 and 4 μM peptide, mid-log phase, 1 × 10^6 CFU/mL, standard AMA conditions): formation of large bulges
cells elongated (length 5 μm or greater) (E. coli ATCC 25922 [3]; ≥40 μM peptide, n = 203 cells): ≥ 4%
cells exhibiting blebs (E. coli ATCC 25922 [3]; ≥40 μM peptide, n = 203 cells): ~ 30%
log-reduction in CFU/mL (E. coli ATCC 25922 [4]; mid-log phase E. coli): ~ 4 fold log-reduction in CFU/mL
log-reduction in CFU/mL (E. coli ATCC 25922 [4]; stationary phase E. coli): ~ 2 fold log-reduction in CFU/mL
log reduction in CFU/mL (E. coli ATCC 25922 [4]; 40 μM peptide, modified AMA conditions, 1 × 10^8 CFU/mL): ≈ 2 fold log reduction in CFU/mL
antibacterial activity in presence of Zn(II) (E. coli ATCC 25922 [4]; 2:1 Zn(II):HD5ox molar ratio): loss of antibacterial activity
HD5ox activity in presence of divalent cations (E. coli ATCC 25922 [4]; Ca(II), Mg(II) and Zn(II) added): blocked HD5ox activity
lethal dose for 99.99% killing, LD99.99 (E. coli ATCC 25922 [4]; E. coli ATCC 25922, 1 × 10^6 CFU/mL, n = 3 (Figure 9C)): 8 µM
bacterial morphology ([5]; 40 μM peptide, 1 × 10^8 CFU/mL, mid-log, 1 h 37 °C): bleb formation, elongation, and clumping
HD5ox concentration at which blebs were observed (only at this concentration) ([5]; PAO1, 1 h): 40 µM
bacterial morphology ([6]; 20 μM peptide, 1 × 10^8 CFU/mL, mid-log, 1 h 37 °C): bleb formation, elongation, and clumping
HD5ox concentration at which blebs were displayed ([6]; 17978, 1 h): 10 µM

B1: HD5-TE: Linear form of human α-defensin 5 (iodoacetamide-capped) (peptide, UniProt Q01523 20-94, looked up)
Defensin alpha 5: ESLQERADEATTQKQSGEDNQDLAISFAGNGLSALRTSGSQARATCYCRTGRCATRESLSGVCEISGRLYRLCCR
modifications: Defensin-5 cysteines carbamidomethylated
log reduction of CFU/mL (E. coli ATCC 25922 [4]; 16 μM peptide): 2 fold log reduction of CFU/mL

B2: R-HD5[R9K]: rhodamine-HD5 conjugate, fluorophore positioned at R9K mutation site (conjugate, UniProt Q01523 20-94, looked up, variant R9K)
Defensin alpha 5: B1 Defensin alpha 5 with R52K
modifications: Defensin-5 rhodamine label at K9
antimicrobial activity against E. coli (in words) (E. coli ATCC 25922 [4]; AMA assay): active against E. coli
